Results taken from publication PMC11022931 (Blood, 2022).

Tests used:
human platelets [1] = test: Multiple electrode aggregometry; assay type: cell-based; conditions: MEA, human blood; for effect on platelet aggregation induced by human plaque homogenate: plaque 833 µg/mL, AMD3465 100 nM, i[VREY]4 5 µM
mouse platelets [2] = test: i[VREY]4-biot binding to mouse platelets, flow cytometry; assay type: cell-based
[3] = i[VREY]4 pharmacokinetics, plasma ELISA; assay type: in vivo, C57BL/6J mice; conditions: C57BL/6J, mouse, ip, 75 ug
Outline: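 Biotinylated test compound (75 µg) was injected i.p. into mice. Plasma levels of the biotinylated peptide were measured by ELISA at several time points after injection. Data are means ± SD.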

15N-labeled CXCL12 = 15N-labeled CXCL12 (Homo sapiens, UniProt P48061); test: 15N HSQC NMR titration of CXCL12 with i[VREY]4; assay type: binding; conditions: 20 µM 15N-CXCL12, i[VREY]4 20, 40, 200 µM; 25 mM KPi pH 7.1; 25 °C
human platelets [4] = test: i[VREY]4-biot binding and proximity ligation with CXCL12 on human platelets; assay type: cell-based; conditions: flow cytometry, resting vs collagen-activated, n = 6
[5] = molecular target: CXCL12 on human platelets (Homo sapiens, UniProt P48061); test: Detection of CXCL12 on human platelets with anti-CXCL12 antibodies; assay type: cell-based; conditions: human blood, CXCL12 0.1 µg/mL or collagen 1 µg/mL
mouse platelets [6] = test: MEA in mouse blood activated with collagen; assay type: cell-based; conditions: 1 µg/mL collagen, 5 µM i[VREY]4, n = 6-8
Outline: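 Blood came from mice with megakaryocyte-lineage Cxcl12 deletion (Pf4-Cre × Cxcl12 fl/fl, Apoe-/- background) or from Cxcl12 wt/wt controls. It was mixed with 1 µg/mL collagen with or without 5 µM test compound, and aggregation was measured by multiple electrode aggregometry (Multiplate), n=6-8 mice. Data are means ± SD.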

CXCR4 = CXCR4 internalization on human platelets, flow cytometry; assay type: cell-based; conditions: CXCL12 0.1 µg/mL, i[VREY]4 5 µM
Outline: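 Human blood diluted 1:1 with PBS and treated with recombinant CXCL12 (0.1 µg/mL), collagen (1 µg/mL) and test compound (5 µM). Platelet-surface CXCR4 was stained with anti-CXCR4 clone 12G5 and measured by flow cytometry. Data are means ± SD of independent experiments, analysed by one-way ANOVA with Tukey's multiple comparison test.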

human platelets [7] = test: Platelet activation by PAC-1 and P-selectin staining, flow cytometry; assay type: cell-based; conditions: human blood, remibrutinib 0.1 µM 30 minutes at 37°C, CXCL12 0.1 μg/mL, CRP-XL 0.01 μg/mL, n = 6
CXCL12 = CXCL12 (Homo sapiens, UniProt P48061); conditions: read-out: KD of CXCL12 binding to CCL5; cited from earlier work

## c1ccc(CNCc2ccc(CN3CCCNCCNCCCNCC3)cc2)nc1 [AMD3465, reference compound]
Human platelets [1]
  effect on platelet aggregation induced by human plaque homogenate: reduced

## CC[C@H](C)[C@H](NC(=O)[C@H](Cc1ccc(O)cc1)NC(=O)[C@H](CCC(=O)O)NC(=O)[C@H](CCCNC(=N)N)NC(=O)[C@@H](NC(=O)[C@H](Cc1c[nH]c2ccccc12)NC(=O)[C@H](CCCCN)NC(=O)[C@H](CCCCN)NC(=O)[C@H](CCC(=O)O)NC(=O)CNC(=O)CON=C(C)CCCC(=O)NCCCC[C@@H]1NC(=O)[C@H](CCC(=O)O)NC(=O)[C@H](CCCCNC(=O)CCCC(C)=NOCC(=O)NCC(=O)N[C@@H](CCC(=O)O)C(=O)N[C@@H](CCCCN)C(=O)N[C@@H](CCCCN)C(=O)N[C@@H](Cc2c[nH]c3ccccc23)C(=O)N[C@H](C(=O)N[C@@H](CCCNC(=N)N)C(=O)N[C@@H](CCC(=O)O)C(=O)N[C@@H](Cc2ccc(O)cc2)C(=O)N[C@H](C(=O)N[C@@H](CC(N)=O)C(=O)N[C@@H](CO)C(=O)N[C@@H](CC(C)C)C(=O)N[C@@H](CCC(=O)O)C(=O)N[C@@H](CCSC)C(=O)N[C@@H](CO)C(=O)O)[C@@H](C)CC)C(C)C)NC(=O)[C@@H]2CCCN2C(=O)[C@H](CSC2CC(=O)N(CCCCCC(=O)NNC(=O)CCCC[C@@H]3SC[C@@H]4NC(=O)N[C@@H]43)C2=O)NC(=O)[C@H](CCCCNC(=O)CCCC(C)=NOCC(=O)NCC(=O)N[C@@H](CCC(=O)O)C(=O)N[C@@H](CCCCN)C(=O)N[C@@H](CCCCN)C(=O)N[C@@H](Cc2c[nH]c3ccccc23)C(=O)N[C@H](C(=O)N[C@@H](CCCNC(=N)N)C(=O)N[C@@H](CCC(=O)O)C(=O)N[C@@H](Cc2ccc(O)cc2)C(=O)N[C@H](C(=O)N[C@@H](CC(N)=O)C(=O)N[C@@H](CO)C(=O)N[C@@H](CC(C)C)C(=O)N[C@@H](CCC(=O)O)C(=O)N[C@@H](CCSC)C(=O)N[C@@H](CO)C(=O)O)[C@@H](C)CC)C(C)C)NC(=O)[C@H](CCCCN)NC(=O)[C@H](CCCCNC(=O)CCCC(C)=NOCC(=O)NCC(=O)N[C@@H](CCC(=O)O)C(=O)N[C@@H](CCCCN)C(=O)N[C@@H](CCCCN)C(=O)N[C@@H](Cc2c[nH]c3ccccc23)C(=O)N[C@H](C(=O)N[C@@H](CCCNC(=N)N)C(=O)N[C@@H](CCC(=O)O)C(=O)N[C@@H](Cc2ccc(O)cc2)C(=O)N[C@H](C(=O)N[C@@H](CC(N)=O)C(=O)N[C@@H](CO)C(=O)N[C@@H](CC(C)C)C(=O)N[C@@H](CCC(=O)O)C(=O)N[C@@H](CCSC)C(=O)N[C@@H](CO)C(=O)O)[C@@H](C)CC)C(C)C)NC(=O)[C@@H]2CCCN2C(=O)CNC1=O)C(C)C)C(=O)N[C@@H](CC(N)=O)C(=O)N[C@@H](CO)C(=O)N[C@@H](CC(C)C)C(=O)N[C@@H](CCC(=O)O)C(=O)N[C@@H](CCSC)C(=O)N[C@@H](CO)C(=O)O (some centres unmarked) [i[VREY]4-biot]
Mouse platelets [2]; resting conditions, flow cytometry
  binding to the surface of unactivated mouse platelets: No binding was observed
Mouse platelets [2]; resting or 10 µg/mL collagen, streptavidin-FITC flow cytometry, n = 3-5
  binding to the surface of mouse platelets, wild type vs CXCR4 knockout: required platelet activation and CXCR4
[3]
  Cmax: 1970 ng/mL

## CC[C@H](C)[C@H](NC(=O)[C@H](Cc1ccc(O)cc1)NC(=O)[C@H](CCC(=O)O)NC(=O)[C@H](CCCNC(=N)N)NC(=O)[C@@H](NC(=O)[C@H](Cc1c[nH]c2ccccc12)NC(=O)[C@H](CCCCN)NC(=O)[C@H](CCCCN)NC(=O)[C@H](CCC(=O)O)NC(=O)CNC(=O)CON=C(C)CCCC(=O)NCCCC[C@@H]1NC(=O)[C@H](CCC(=O)O)NC(=O)[C@H](CCCCNC(=O)CCCC(C)=NOCC(=O)NCC(=O)N[C@@H](CCC(=O)O)C(=O)N[C@@H](CCCCN)C(=O)N[C@@H](CCCCN)C(=O)N[C@@H](Cc2c[nH]c3ccccc23)C(=O)N[C@H](C(=O)N[C@@H](CCCNC(=N)N)C(=O)N[C@@H](CCC(=O)O)C(=O)N[C@@H](Cc2ccc(O)cc2)C(=O)N[C@H](C(=O)N[C@@H](CC(N)=O)C(=O)N[C@@H](CO)C(=O)N[C@@H](CC(C)C)C(=O)N[C@@H](CCC(=O)O)C(=O)N[C@@H](CCSC)C(=O)N[C@@H](CO)C(=O)O)[C@@H](C)CC)C(C)C)NC(=O)[C@@H]2CCCN2C(=O)[C@H](CSCC(N)=O)NC(=O)[C@H](CCCCNC(=O)CCCC(C)=NOCC(=O)NCC(=O)N[C@@H](CCC(=O)O)C(=O)N[C@@H](CCCCN)C(=O)N[C@@H](CCCCN)C(=O)N[C@@H](Cc2c[nH]c3ccccc23)C(=O)N[C@H](C(=O)N[C@@H](CCCNC(=N)N)C(=O)N[C@@H](CCC(=O)O)C(=O)N[C@@H](Cc2ccc(O)cc2)C(=O)N[C@H](C(=O)N[C@@H](CC(N)=O)C(=O)N[C@@H](CO)C(=O)N[C@@H](CC(C)C)C(=O)N[C@@H](CCC(=O)O)C(=O)N[C@@H](CCSC)C(=O)N[C@@H](CO)C(=O)O)[C@@H](C)CC)C(C)C)NC(=O)[C@H](CCCCN)NC(=O)[C@H](CCCCNC(=O)CCCC(C)=NOCC(=O)NCC(=O)N[C@@H](CCC(=O)O)C(=O)N[C@@H](CCCCN)C(=O)N[C@@H](CCCCN)C(=O)N[C@@H](Cc2c[nH]c3ccccc23)C(=O)N[C@H](C(=O)N[C@@H](CCCNC(=N)N)C(=O)N[C@@H](CCC(=O)O)C(=O)N[C@@H](Cc2ccc(O)cc2)C(=O)N[C@H](C(=O)N[C@@H](CC(N)=O)C(=O)N[C@@H](CO)C(=O)N[C@@H](CC(C)C)C(=O)N[C@@H](CCC(=O)O)C(=O)N[C@@H](CCSC)C(=O)N[C@@H](CO)C(=O)O)[C@@H](C)CC)C(C)C)NC(=O)[C@@H]2CCCN2C(=O)CNC1=O)C(C)C)C(=O)N[C@@H](CC(N)=O)C(=O)N[C@@H](CO)C(=O)N[C@@H](CC(C)C)C(=O)N[C@@H](CCC(=O)O)C(=O)N[C@@H](CCSC)C(=O)N[C@@H](CO)C(=O)O [i[VREY]4]
15N-labeled CXCL12
  affinity of interaction with CXCL12 by HSQC NMR titration: in the micromolar range
Human platelets [4]
  change of i[VREY]4 binding to human platelets on activation with collagen: increased
Human platelets [1]
  effect on platelet aggregation induced by human plaque homogenate: inhibited
[5]; n = 8
  effect on binding of anti-CXCL12 antibody clone #79018 to platelets: diminished
[5]; n = 10
  effect on binding of anti-CXCL12 antibody K15C to platelets: did not result in reduced binding of K15C
Mouse platelets [6]
  effect on collagen-induced platelet aggregation in blood from Cxcl12 wt/wt mice: diminished
CXCR4
  effect on internalization of CXCR4 after CXCL12 exposure: could not be reversed

## C=CC(=O)N(C)CCOc1c(N)ncnc1-c1cc(F)cc(NC(=O)c2ccc(C3CC3)cc2F)c1C [remibrutinib]
Human platelets [7]
  effect on P-selectin expression and integrin αIIbβ3 activation by CRP-XL combined with CXCL12: reversed

## CCL5: recombinant human chemokine CCL5
CXCL12
  Kd: 578 ± 61 nM

## CXCL12: recombinant human chemokine CXCL12, platelet agonist
Human platelets [1]; recombinant CXCL12 alone, n = 5-10
  CXCL12 concentration that induced platelet aggregation: ≥ 100 ng/mL
